This note sets out measurements from ChEMBL document CHEMBL3621123, “Discovery and Optimization of a Series of Pyrimidine-Based Phosphodiesterase 10A (PDE10A) Inhibitors through Fragment Screening, Structure-Based Design, and Parallel Synthesis” (J Med Chem, 2015).

For data set [1], the target named is cAMP and cAMP-inhibited cGMP 3',5'-cyclic phosphodiesterase 10A (Homo sapiens, UniProt Q9Y233). As to the kind of experiment: Inhibition of human PDE10A2 transfected in AD293 cells by IMAP FP assay. The data set is classed as cell-based. The gist of the method: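 Ki values are the mean of at least two determinations, each from a 10-point dose–response curve.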

The species entered for data set [2] is Homo sapiens. As to the kind of experiment: Selectivity ratio of Ki for human PDE7A to Ki for human PDE10A2. Summed up: (§1)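 The ratio is PDEx Ki divided by PDE10A Ki. Each Ki is the mean of at least two determinations, each from a 10-point dose–response curve.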
For data set [3], the species on record is Homo sapiens. As to the kind of experiment: Selectivity ratio of Ki for human PDE11A4 to Ki for human PDE10A2. Summed up: as §1
For data set [4], the species on record is Homo sapiens. As to the kind of experiment: Selectivity ratio of Ki for human PDE4A1A to Ki for human PDE10A2. The gist of the method: as §1
A short description of data set [5]: Selectivity ratio of Ki for rhesus monkey PDE2A3 to Ki for human PDE10A2. The gist of the method:
as §1

Data set [6] is filed under the species Homo sapiens. As to the kind of experiment: Selectivity ratio of Ki for human PDE9A2 to Ki for human PDE10A2. The gist of the method: as §1
The species entered for data set [7] is Homo sapiens. As to the kind of experiment: Selectivity ratio of Ki for human PDE5A1 to Ki for human PDE10A2. The gist of the method:
as §1

The species named for data set [8] is Homo sapiens. Kind of data set: Selectivity ratio of Ki for human PDE3A to Ki for human PDE10A2. Summed up: as §1
Data set [9] is filed under the species Homo sapiens. As to the kind of experiment: Selectivity ratio of Ki for human PDE8A1 to Ki for human PDE10A2. Summed up:
as §1

Data set [10] is filed under the species Homo sapiens. Kind of data set: Selectivity ratio of Ki for human PDE1A to Ki for human PDE10A2. The gist of the method:
as §1

Data set [11] can be described thus: Plasma concentration in Wistar Hannover rat at 5 mg/kg, ip measured after 3.5 hrs. The class given is ADME, organism-based. Summed up: (§2)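 Plasma was sampled 3.5 h after a single ip dose, during the MK-801 hyperlocomotion study. Each value is the mean of two or three measurements.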
Data set [12] can be described thus: Plasma concentration in Wistar Hannover rat at 3 mg/kg, ip measured after 3.5 hrs. The class given is ADME, organism-based. Summed up: as §2
Data set [13] is described as follows: Plasma concentration in Wistar Hannover rat at 1 mg/kg, ip measured after 3.5 hrs. The class given is ADME, organism-based. The gist of the method: as §2
In the next data set the test system is Rattus norvegicus. As to the kind of experiment: Suppression of MK-801-induced hyperlocomotion in Wistar Hannover rat at 1 to 5 mg/kg, ip administered 120 mins followed by MK-801 induction measured after 90 mins. The class given is functional, organism-based. The gist of the method:
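Rats received ip doses of 1, 3 or 5 mg/kg and were then challenged with MK-801. Psychostimulant-induced locomotor activity was the read-out.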

The source made the active and inactive calls. The calls are words filed in the database; no cut-off is given here. Some results are limits rather than exact numbers.

Sequence of cAMP and cAMP-inhibited cGMP 3',5'-cyclic phosphodiesterase 10A (Q9Y233 whole entry): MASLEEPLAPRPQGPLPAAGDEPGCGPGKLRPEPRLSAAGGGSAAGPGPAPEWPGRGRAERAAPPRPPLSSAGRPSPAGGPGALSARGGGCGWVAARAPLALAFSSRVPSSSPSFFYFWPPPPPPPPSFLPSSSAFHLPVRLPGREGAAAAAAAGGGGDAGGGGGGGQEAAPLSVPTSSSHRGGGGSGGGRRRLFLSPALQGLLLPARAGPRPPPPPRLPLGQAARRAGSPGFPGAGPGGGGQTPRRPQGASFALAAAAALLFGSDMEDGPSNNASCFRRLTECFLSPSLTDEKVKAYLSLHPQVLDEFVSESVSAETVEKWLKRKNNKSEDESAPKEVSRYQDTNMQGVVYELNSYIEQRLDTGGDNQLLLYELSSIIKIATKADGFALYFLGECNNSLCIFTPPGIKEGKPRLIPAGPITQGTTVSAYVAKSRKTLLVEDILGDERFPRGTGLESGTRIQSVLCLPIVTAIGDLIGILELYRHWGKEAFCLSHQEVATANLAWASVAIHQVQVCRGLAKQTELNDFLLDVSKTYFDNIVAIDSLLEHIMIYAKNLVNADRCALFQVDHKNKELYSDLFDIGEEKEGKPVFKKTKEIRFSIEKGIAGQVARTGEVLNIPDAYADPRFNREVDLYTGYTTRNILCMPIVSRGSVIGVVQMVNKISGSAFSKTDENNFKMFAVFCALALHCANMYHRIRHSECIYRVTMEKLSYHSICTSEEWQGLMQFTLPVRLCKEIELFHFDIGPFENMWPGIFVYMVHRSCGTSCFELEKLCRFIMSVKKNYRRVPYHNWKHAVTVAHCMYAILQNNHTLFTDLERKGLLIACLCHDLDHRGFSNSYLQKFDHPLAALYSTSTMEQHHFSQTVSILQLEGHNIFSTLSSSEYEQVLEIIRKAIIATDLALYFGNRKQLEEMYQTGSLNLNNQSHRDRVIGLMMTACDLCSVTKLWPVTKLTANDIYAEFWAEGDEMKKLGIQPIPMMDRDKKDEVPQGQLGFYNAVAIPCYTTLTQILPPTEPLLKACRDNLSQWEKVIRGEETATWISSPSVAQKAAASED

The Ki is a measure of affinity in units of concentration, obtained from inhibition or displacement. Consider `Cc1nc(C)c(CNc2nc(OCCc3ccccc3)nc(Cl)c2C)s1`, for which the Ki in data set [1] stood at 9 nM.
On the same count and under the same terms, then `Cc1c(Cl)nc(C2CC2)nc1NCc1ccoc1`, with 680 nM.
For `CCCNc1nc(C2CC2)nc(Cl)c1C`, the Ratio Ki in the data set filed under Homo sapiens [2] worked out at 25; in the data set filed under Homo sapiens [3] it was 25; in the data set filed under Homo sapiens [4], 1; in data set [5] it was 100; in the data set filed under Homo sapiens [6], 25; in the data set listed under Homo sapiens [7] it was 1. The Ratio Ki in the data set listed under Homo sapiens [8], in the data set listed under Homo sapiens [9] and in the data set listed under Homo sapiens [10] was 25 in each case. Further, the affinity in data set [1] corresponds to a Ki of 880 nM.
As to `Cc1c(Cl)nc(C2CC2)nc1Cl`, the Ratio Ki (in the data set filed under Homo sapiens [2]; in the data set listed under Homo sapiens [3]; in the data set filed under Homo sapiens [4]; in data set [5]; in the data set filed under Homo sapiens [6]; in the data set filed under Homo sapiens [7]) was 1 in each case. Moreover, the Ratio Ki in the data set filed under Homo sapiens [8], in the data set filed under Homo sapiens [9] and in the data set listed under Homo sapiens [10] was 1 in each case. Moreover, affinity in data set [1] was put at a Ki of 8700 nM.
With `Cc1nc(C)c(CNc2nc(OCCCc3cn4ccccc4n3)nc(Cl)c2C)s1`, in data set [1], the Ki worked out at 0.047 nM.
Regarding `Cc1ncsc1CNc1nc(C2CC2)nc(Cl)c1C`, the affinity in [1], expressed as Ki, was 1600 nM.
With `CCCOc1nc(Cl)c(C)c(NCc2sc(C)nc2C)n1`, in data set [1], the Ki was 5.1 nM.
In turn, `Cc1c(Cl)nc(C2CC2)nc1NC1CCCC1` gave an inhibition constant Ki in data set [1] of 2800 nM.
Same read-out and setting: to `Cc1c(Cl)nc(C2CC2)nc1NCc1cccnc1` belongs 1000 nM; to `Cc1csc(CNc2nc(C3CC3)nc(Cl)c2C)n1`, 6800 nM.
On to `Cc1nc(C)c(CNc2nc(OCCCc3cnc4ccccc4n3)nc(Cl)c2C)s1`, for which the inhibition constant Ki in data set [1] was determined as 0.37 nM.
Compound `Cc1c(Cl)nc(C2CC2)nc1N1CCCC1` registered a Ki in [1] of 5300 nM.
As to `Cc1c(Cl)nc(C2CC2)nc1NC(C)C`, affinity in data set [1] was put at a Ki of 3600 nM.
Compound `Cc1c(Cl)nc(C2CC2)nc1NC(C)c1ccncc1` (racemic) had an inhibition constant Ki in data set [1] of 890 nM.
`Cc1c(Cl)nc(C2CC2)nc1N1CCNCC1`: the Ki in data set [1] was 4600 nM.
On to `Cc1cc(CNc2nc(C3CC3)nc(Cl)c2C)no1`, for which the Ki in data set [1] came out at 51 nM.
`Cc1c(Cl)nc(C2CC2)nc1NCc1cncs1` registered a Ki in data set [1] of 1000 nM.
As to `Cc1nc(C)c(CNc2nc(OCCO)nc(Cl)c2C)s1`, the inhibitory constant (Ki) in data set [1] stood at 12 nM.
In data set [1], `Cc1ccc(CNc2nc(C3CC3)nc(Cl)c2C)cn1` displayed an inhibition constant (Ki) of 130 nM.
In data set [1], `Cc1cc(CNc2nc(C3CC3)nc(Cl)c2C)on1` displayed a Ki of 38 nM.
Same read-out and setting: to `Cc1nc(C)c(CNc2nc(OCCc3ccccn3)nc(Cl)c2C)s1` belongs 2 nM.
`CCNc1nc(C2CC2)nc(Cl)c1C` came in with an inhibition constant (Ki) in data set [1] of 1200 nM.
`Cc1c(Cl)nc(C2CC2)nc1NCc1ccncc1` showed a Ki in [1] of 200 nM.
As to `Cc1c(Cl)nc(C2CC2)nc1NCc1ccccc1`, in data set [1], the inhibitory constant (Ki) is 1400 nM.
On to `COc1ncc(CNc2nc(C3CC3)nc(Cl)c2C)s1`, for which the affinity in data set [1], expressed as Ki, was 10 nM.
The compound `Cc1nc(CNc2nc(C3CC3)nc(Cl)c2C)cs1` gave a Ki in data set [1] of 18 nM.
`Cc1nc(C)c(CNc2nc(OCCCc3nc4ccccc4[nH]3)nc(Cl)c2C)s1`: the Ki in data set [1] came out at 0.02 nM.
On to `Cc1nc(C)c(CNc2nc(C3CC3)nc(Cl)c2C)s1`, for which the Ratio Ki in the data set filed under Homo sapiens [2] was > 1000; in the data set filed under Homo sapiens [3] it was 25; in the data set listed under Homo sapiens [4], 100; in [5] it was > 1000; in the data set filed under Homo sapiens [6], > 1000; in the data set filed under Homo sapiens [7] it was 100. The Ratio Ki in the data set listed under Homo sapiens [8], in the data set filed under Homo sapiens [9] and in the data set filed under Homo sapiens [10] was > 1000 each time. Moreover, in [1], the inhibition constant (Ki) was found to be 4.8 nM.
As to `Cc1nc(C)c(CNc2nc(OCCCc3ccc4ccccc4n3)nc(Cl)c2C)s1`, the Ratio Ki (in the data set listed under Homo sapiens [2]; in the data set listed under Homo sapiens [3]; in the data set listed under Homo sapiens [4]; in data set [5]; in the data set listed under Homo sapiens [6]; in the data set filed under Homo sapiens [7]) was > 1000 each time. The Ratio Ki in the data set listed under Homo sapiens [8], in the data set filed under Homo sapiens [9] and in the data set filed under Homo sapiens [10] was > 1000 in each case. Besides, the results for the concentration at 3.5 h in data set [11], in data set [12] and in data set [13] were 110 nM, 83 nM and 17 nM, respectively. This compound also showed a Ki in [1] of 0.0082 nM. The result with Rattus norvegicus was Active.
Take `Cc1c(Cl)nc(C2CC2)nc1NCc1ccon1`: the affinity in [1] corresponds to a Ki of 810 nM.
On to `Cc1nc(C)c(CNc2nc(OCCCc3nc4ccccc4s3)nc(Cl)c2C)s1`, for which the Ki in [1] amounted to 0.055 nM.
Compound `Cc1cc(CN(C)c2nc(C3CC3)nc(Cl)c2C)on1` showed a Ki in data set [1] of 540 nM.
As to `Cc1c(Cl)nc(C2CC2)nc1NCc1cnn(C)c1`, the affinity in data set [1], expressed as Ki, was 37 nM.
Regarding `Cc1c(N)nc(C2CC2)nc1Cl`, the affinity in data set [1] corresponds to a Ki of 2200 nM.
The compound `Cc1nc(C)c(CNc2nc(OCCC3CCCCN3)nc(Cl)c2C)s1` (centres undefined) registered a Ki in data set [1] of 590 nM.
The compound `COc1nc(Cl)c(C)c(NCc2sc(C)nc2C)n1` gave a Ki in data set [1] of 8.5 nM.
On the same count and under the same terms, then `Cc1ncc(CNc2nc(C3CC3)nc(Cl)c2C)s1`, with 26 nM; and `Cc1nc(C)c(CNc2nc(OCCCc3ccc4cccnc4n3)nc(Cl)c2C)s1`, with 0.11 nM.
Still for that read-out and setting: then `Cc1c(Cl)nc(C2CC2)nc1N(C)Cc1cnn(C)c1`, with 220 nM.
Regarding `Cc1c(Cl)nc(C2CC2)nc1N1CCCCC1`, the inhibition constant Ki in [1] was found to be 2100 nM.
Regarding `C=C(F)CNc1nc(C2CC2)nc(Cl)c1C`, in [1], the affinity, expressed as Ki, was 180 nM.
The same measure, in the same setting: then `Cc1nc(C)c(CNc2nc(OCCC3CCCCC3)nc(Cl)c2C)s1`, with 400 nM.
As for `Cc1c(Cl)nc(C2CC2)nc1NCCc1cnn(C)c1`, the Ki in data set [1] amounted to 1500 nM.
`Cc1nc2c(s1)CN(c1nc(C3CC3)nc(Cl)c1C)CC2` registered a Ki in [1] of 1300 nM.
